Experimental data pooled from the literature.
Compare with care: the assays were run in different laboratories.
Sample: Caco-2

| Compound | concentration | time | pH | endpoint | value |
| --- | --- | --- | --- | --- | --- |
| CC(C)(/C=C(\C#N)C(=O)N1CCC[C@@H](n2nc(-c3ccc(Oc4ccccc4)cc3F)c3c(N)ncnc32)C1)N1CCN(C2COC2)CC1 | 1 µM |  |  | Papp | 1.7 ×10⁻⁶ cm/s |
| CC(C)NCC(O)COc1cccc2ccccc12 (stereo not shown) |  |  |  | Papp B→A | 59.3 ×10⁻⁶ cm/s |
| COCCc1ccc(OCC(O)CNC(C)C)cc1 (stereo not shown) |  |  |  | Papp | 15 ×10⁻⁶ cm/s |
| CC(C)c1cccc2c(-c3ccccc3)cc(-c3ccc(-c4ccc(C(=O)O)cc4)[nH]3)nc12 |  |  |  | Papp B→A | 1.11 ×10⁻⁶ cm/s |
| O=c1c(O[C@@H]2O[C@H](CO)[C@@H](O)[C@H](O)[C@H]2O)c(-c2ccc(O)c(O)c2)oc2cc(O)cc(O)c12 | 1 mg/mL |  | pH 7.4 | Papp | 2.05 ×10⁻⁶ cm/s |
| Nc1cc(N2CCCCC2)nc(N)[n+]1[O-] | 10 µM | 2 h | pH 7.4 | Papp B→A | 7.19 ×10⁻⁶ cm/s |
| CC1=C2C(=O)O[C@@H](c3ccoc3)[C@]2(C)CCC1 | 1 mg/mL | 4 h | pH 7.4 | Papp | > 10 ×10⁻⁶ cm/s |
| CN(C)C(=O)c1cc2cnc(Nc3ccc(N4CCNCC4)cn3)nc2n1C1CCCC1 |  |  |  | Papp | 1.83 ×10⁻⁶ cm/s |
| CCn1c(=O)c2c(nc(S)n2C)n(C)c1=O | 10 µM | 2 h |  | Papp B→A | 7 ×10⁻⁶ cm/s |
| C[C@H]1O[C@@H](O[C@H]2[C@@H](O)C[C@H](O[C@H]3[C@@H](O)C[C@H](O[C@H]4CC[C@@]5(C)[C@H](CC[C@@H]6[C@@H]5C[C@@H](O)[C@]5(C)[C@@H](C7=CC(=O)OC7)CC[C@]65O)C4)O[C@@H]3C)O[C@@H]2C)C[C@H](O)[C@@H]1O | 10 µM | 2 h | pH 7.4 | Papp B→A | 9.63 ×10⁻⁶ cm/s |
| O=c1c(O)c(-c2ccc(O)c(O)c2)oc2cc(O)cc(O)c12 | 1 mg/mL |  | pH 7.4 | Papp | 1.7 ×10⁻⁶ cm/s |
| CCC(C)n1ncn(-c2ccc(N3CCN(c4ccc(OCC5COC(Cn6cncn6)(c6ccc(Cl)cc6Cl)O5)cc4)CC3)cc2)c1=O (stereo not shown) | 1 µM |  | pH 7.4 | Papp | 1.5 to 2.5 ×10⁻⁶ cm/s |
| CC[C@H](C)C(=O)N1CCC(NC(=O)Nc2ccc(OC(F)(F)F)c(F)c2)CC1 | 10 µM | 1 h | pH 7.4 | Papp B→A | 16.4 ×10⁻⁶ cm/s |
| O=C(c1cc(Cc2n[nH]c(=O)c3ccccc23)ccc1F)N1CCN(C(=O)C2CC2)CC1 |  |  |  | Papp | 7.75 ×10⁻⁶ cm/s |
| CC(C)NCC(O)COc1cccc2ccccc12 (stereo not shown) | 10 µM | 2 h | pH 7.4 | Papp B→A | 9.99 ×10⁻⁶ cm/s |
| CCCCN1C(=O)[C@@H]([C@@H](O)C2CCCCC2)NC(=O)C12CCN(Cc1ccc(Oc3ccc(C(=O)O)cc3)cc1)CC2.Cl |  |  |  | Papp | 1.6 ×10⁻⁶ cm/s |
